Source: PubChem (several laboratories)
HTR2A ag = mouse HTR2A agonism via beta-arrestin recruitment. P35363. CHO-K1 mHTR2A beta-arrestin complementation, luminescence; percent of 30 µM serotonin response. activation, % at 7.6 µM. 0.66% of 360,000 active. AID 624169;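 active = activation above a run cutoff, the mean activation of all tested compounds plus 3 SD, cut at about 14% in these data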
Calb FLC = C. albicans growth modulation with fluconazole; C. albicans CaCi-2 + fluconazole, Alamar Blue growth, 48 h; growth inhibition, % (no concentration beside the values); 0.57% of 300,000 active; AID 1979;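 active = growth inhibition above about 58% in most replicates, limit read from the data, passing the limit was not always enough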;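 also: all wells also contain fluconazole at 8 µg/ml as a sub-toxic cotreatment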
beta cell repl = inducers of beta-cell replication in MIN6 cells; proliferation, % at 10 µM; MIN6 cells proliferation, ATPlite luminescence, 48 h; cells starved in 0.2% serum; 100% = growth in 10% serum; 0.29% of 330,000 active; AID 2380;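 active = compounds whose signal lies at least 3.5 SD above the mean of all wells on their plate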
SR-BI DiI inh = inhibitors of mouse SR-BI mediated HDL lipid uptake; Q61009; ldlA[mSR-BI] CHO cells, DiI-HDL uptake fluorescence, 3 h; inhibition, % at 12.5 µM; 0.96% of 320,000 active; AID 488896;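 active = mean replicate inhibition of at least 70% and a set share of replicates each scoring 70 or more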
Target sequence (Q61009 whole entry, looked up): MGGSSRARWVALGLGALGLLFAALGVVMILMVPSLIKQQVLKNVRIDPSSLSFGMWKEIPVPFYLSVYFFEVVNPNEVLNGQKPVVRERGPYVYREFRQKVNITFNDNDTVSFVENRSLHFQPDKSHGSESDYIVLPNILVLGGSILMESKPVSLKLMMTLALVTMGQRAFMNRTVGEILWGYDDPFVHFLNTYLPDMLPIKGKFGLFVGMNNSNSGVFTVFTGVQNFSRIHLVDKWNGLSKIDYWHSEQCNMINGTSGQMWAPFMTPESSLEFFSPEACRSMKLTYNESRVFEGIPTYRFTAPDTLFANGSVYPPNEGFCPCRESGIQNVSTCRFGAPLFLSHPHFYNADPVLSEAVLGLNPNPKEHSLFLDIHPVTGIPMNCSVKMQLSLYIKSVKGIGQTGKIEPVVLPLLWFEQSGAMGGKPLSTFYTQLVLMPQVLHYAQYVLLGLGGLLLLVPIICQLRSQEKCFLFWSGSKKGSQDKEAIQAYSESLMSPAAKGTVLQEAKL
SR-BI DiI-HDL act = SR-BI HDL lipid transfer activation; CHO ldlA[mSR-BI] cells, DiI-HDL uptake fluorescence, 3 h; 100 = double the neutral-control signal; AID 504775; activation, % at 12.5 µM; 0.096% of 320,000 active;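 active = mean replicate activation of at least 60% and every replicate at or above 60%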
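Test system: SR-BI-overexpressing, LDLR-lacking CHO cells; Medium: Ham's F12 with 0.5% BSA, HEPES 25 mM, pH 7.4; Schedule: 3 h, 37 °C; Technique: bottom-read fluorescence, 550/595 nm.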
Ins promoter up = MIN6 insulin promoter up-regulation. z-score at 5 µM. AID 1625. MIN6 insulin promoter-GFP reporter, high-content imaging; active compounds read high. 0.3% of 190,000 active;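 active = z-score above 3 at 5 µM with at least 500 cells counted in the well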
Numbers stand for hits; - = inactive; ? = inconclusive; . = no result given. Only some compounds are listed: those with a hit (about 2.4% of all), similar ones and a draw of the others.

SMILES | HTR2A ag | Calb FLC | beta cell repl | SR-BI DiI inh | SR-BI DiI-HDL act | Ins promoter up
CCOc1ccc(/C=C/C(=O)OCC(=O)NCCc2ccc(OCC)c(OCC)c2)cc1OC | - | - | - | 73 | - | .
CCN(CC)C(=O)c1csc(Nc2ccc(C)cc2)n1 | - | - | - | - | - | -
O=S(=O)(NCc1ccccc1)c1ccc(NC(=S)NCc2ccco2)cc1 | - | - | - | - | - | .
CCCC(=O)N1CCC1(C)C(=O)Nc1ccc(OC)c(OC)c1 (configuration not stated) | - | . | . | . | . | .
COc1cccc(CCN2C(=O)CCC3=C2CCC3=O)c1 | - | . | . | . | . | .
Cc1ccccc1-c1cnc(C(O)c2c(C)ccc3ccccc23)[nH]1 (configuration not stated) | - | . | . | . | . | .
CC(C)c1ccc(-c2nc(N3CCCCCC3)nc3n[nH]c(N)c23)cc1 | - | - | - | 90 | - | .
COc1ccc(CN2C(=O)CCC2(C)c2nc3ccccc3[nH]2)cc1 (configuration not stated) | - | . | . | . | . | .
N#Cc1ccccc1Cn1cc(/C=N/Nc2ccc([N+](=O)[O-])cn2)c2ccccc21 | - | - | - | 96 | - | .
Nc1c(C(=O)O)sc2nc(-c3ccccc3)cc(-c3ccccc3)c12 | - | - | - | . | . | 4.6
Cc1cccc(C)c1-n1nnnc1C(c1ccnc2ccccc12)N1CCN(c2ccccc2F)CC1 (configuration not stated) | - | . | . | . | . | .
O=C(N/N=C/c1cc(Br)ccc1O)c1cccc(N2CCCC2=O)c1 | - | 94 | - | 106 | - | ?
Cc1nc(N2CCC(C)CC2)c2c(C)c(C(=O)Nc3cccc(C(F)(F)F)c3)sc2n1 | - | - | - | 87 | - | -
COc1ccc2c(O)c(-c3c(C)cc(C)cc3C)c(=O)[nH]c2c1 | - | - | - | . | . | .
Cc1ccc(C(=O)OCC(=O)Nc2ccccc2)cc1NC(=O)c1ccco1 | - | - | - | - | - | -
CO[C@@H]1CN(C)C(=O)c2cc(NS(=O)(=O)c3ccc(C)cc3)ccc2OC[C@H](C)N(Cc2nccs2)C[C@H]1C | - | . | . | . | . | .
COc1ccc(C(=O)Nc2sc(C)c(-c3ccccc3)c2C#N)cc1OC | - | - | - | 85 | - | .
O=C(CSCc1cccc(F)c1)NCc1ccccc1 | - | - | - | - | - | -
Cc1ccccc1C(=O)NNC(=S)NC(=O)c1ccc(Cl)cc1Cl | - | 91.4 | - | - | - | -
COc1cccc(C2CC(c3ccc(NS(C)(=O)=O)cc3)=NN2C(=O)c2ccccc2)c1OC (configuration not stated) | - | 102.9 | - | - | - | .
COc1cc2[nH]c(Cl)c([N+](=O)[O-])c2cc1OC | - | - | - | - | - | -
COc1ccc(NC(=O)CCn2cccc2)c(OC)c1 | - | - | - | - | - | -
COc1cccc(NC(=O)c2ccc3nc(C)sc3c2)c1 | - | 99 | - | - | - | .
O=C(N/N=C/c1ccccc1)c1ccc2c(c1)OCO2 | - | - | - | - | - | .
CCC(=O)NC(c1ccc(OC)c(OC)c1)c1cc(Cl)c2cccnc2c1O (configuration not stated) | - | - | . | - | - | -
SMILES | HTR2A ag | Calb FLC | beta cell repl | SR-BI DiI inh | SR-BI DiI-HDL act | Ins promoter up
C[C@@H]1CN([C@H](C)CO)C(=O)c2cc(NC(=O)Nc3ccc(C(F)(F)F)cc3)ccc2O[C@H]1CN(C)S(=O)(=O)c1ccc(Cl)cc1 | - | . | - | - | 73.5 | .
COc1c(CC=C(C)C)cc(C2CC(=O)c3c(O)cc(O)cc3O2)cc1CC=C(C)C (configuration not stated) | - | - | - | - | - | ?
C=CCn1c(O)c(N=NC(=S)Nc2ccccc2C)c2cc(S(=O)(=O)N3CCOCC3)ccc21 | - | 105.9 | - | - | - | -
CNC(=S)Nc1cc2oc3ccccc3c2cc1OC | - | ? | - | 94.2 | - | .
CCOc1ccc(CCNC(=O)COC(=O)/C=C/c2cccc(OC)c2)cc1OCC | - | - | - | - | - | .
CN1C(=O)/C(=C\c2ccccc2F)Sc2ccc(C(=O)NC3CCN(Cc4ccccc4)CC3)cc21 | - | - | - | - | - | .
COc1ccc(C(=O)Nc2cc(C)nn2-c2nc3ccccc3[nH]2)c(OC)c1 | - | - | - | 75.3 | - | -
O=C(Nc1cccc(C(F)(F)F)c1)c1cccnc1 | - | 117.2 | - | - | - | -
CCOC(=O)/C(=N/Nc1ccccc1)c1csc(Nc2ccccc2)n1 | - | - | - | 95 | - | .
O=C(c1ccco1)N1N=C(c2ccccc2O)CC1c1cccs1 (configuration not stated) | - | . | . | . | . | .
CCOc1ccc(NC2=NCC(=O)N2Cc2cccs2)cc1 | - | - | - | - | - | 4.8
